Measurements from ChEMBL document CHEMBL2407049, “Cyclopeptide alkaloids: stereochemistry and synthesis of the precursors of discarines C and D and myrianthine A” (2013).
Active and inactive are the calls of the source. The calls are words filed in the database; no cut-off is given here.

Columns and labels:
Candida dubliniensis = experiment: Antifungal activity against Candida dubliniensis SM 26 clinical isolate assessed as concentration required to inhibit fungal growth after 24 hrs by TLC assay; format: functional
Method in brief: (§1)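 Direct TLC bioautography: compound amounts from 50 to 1.56 μg applied to precoated TLC plates, overlaid with Mueller Hinton or Sabouraud agar inoculated with microorganism suspension (10⁵ cfu mL⁻¹). Plates incubated 24 h at 37 °C, then stained with aqueous 2,3,5-triphenyltetrazolium chloride (1 mg mL⁻¹). The lowest amount giving an inhibition zone was recorded; <50 μg counted active. Triplicate.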

Candida tropicalis = experiment: Antifungal activity against Candida tropicalis ATCC 750 assessed as concentration required to inhibit fungal growth after 24 hrs by TLC assay; format: functional; method in brief: as §1
Cryptococcus neoformans = experiment: Antifungal activity against Cryptococcus neoformans ATCC 28952 assessed as concentration required to inhibit fungal growth after 24 hrs by TLC assay; format: functional; method in brief: as §1
Candida albicans = experiment: Antifungal activity against Candida albicans ATCC 10231 assessed as concentration required to inhibit fungal growth after 24 hrs by TLC assay; format: functional; method in brief: as §1
Saccharomyces cerevisiae = experiment: Antifungal activity against Saccharomyces cerevisiae ATCC 2601 assessed as concentration required to inhibit fungal growth after 24 hrs by TLC assay; format: functional; method in brief: as §1
Staphylococcus aureus [1] = experiment: Antibacterial activity against Staphylococcus aureus ATCC 6538p assessed as concentration required to inhibit bacterial growth after 24 hrs by TLC assay; format: functional; method in brief: as §1
Kocuria rhizophila [2] = experiment: Antibacterial activity against Micrococcus luteus ATCC 9341 assessed as concentration required to inhibit bacterial growth after 24 hrs by TLC assay; format: functional; method in brief: as §1
Staphylococcus aureus [3] = experiment: Antibacterial activity against Staphylococcus aureus ATCC 6538p assessed as growth inhibition at 50 to 1.56 ug after 24 hrs by TLC assay; format: functional; method in brief: as §1
Kocuria rhizophila [4] = experiment: Antibacterial activity against Micrococcus luteus ATCC 9341 assessed as growth inhibition at 50 to 1.56 ug after 24 hrs by TLC assay; format: functional; method in brief: as §1
[5] = (§2) Antibacterial activity against Salmonella Setubal ATCC 19196 assessed as growth inhibition at 50 to 1.56 ug after 24 hrs by TLC assay; format: functional, Salmonella enterica subsp. enterica serovar Setubal; method in brief: as §1
Klebsiella pneumoniae [6] = experiment: Antibacterial activity against Klebsiella pneumoniae ATCC 10031 assessed as growth inhibition at 50 to 1.56 ug after 24 hrs by TLC assay; format: functional; method in brief: as §1
Escherichia coli [7] = experiment: Antibacterial activity against Escherichia coli ATCC 11103 assessed as growth inhibition at 50 to 1.56 ug after 24 hrs by TLC assay; format: functional; method in brief: as §1
[8] = tested on: Staphylococcus epidermidis; experiment: Antibacterial activity against Staphylococcus epidermidis ATCC 12228 assessed as growth inhibition at 50 to 1.56 ug after 24 hrs by TLC assay; format: functional; method in brief: as §1
[9] = Antibacterial activity against Salmonella Setubal ATCC 19196 assessed as concentration required to inhibit bacterial growth after 24 hrs by TLC assay; format: functional, Salmonella enterica subsp. enterica serovar Setubal; method in brief: as §1
[10] = tested on: Staphylococcus epidermidis; experiment: Antibacterial activity against Staphylococcus epidermidis ATCC 12228 assessed as concentration required to inhibit bacterial growth after 24 hrs by TLC assay; format: functional; method in brief: as §1
Escherichia coli [11] = experiment: Antibacterial activity against Escherichia coli ATCC 11103 assessed as concentration required to inhibit bacterial growth after 24 hrs by TLC assay; format: functional; method in brief: as §1
Klebsiella pneumoniae [12] = experiment: Antibacterial activity against Klebsiella pneumoniae ATCC 10031 assessed as concentration required to inhibit bacterial growth after 24 hrs by TLC assay; format: functional; method in brief: as §1
[13] = tested on: Salmonella enterica subsp. enterica serovar Setubal; experiment: as §2; format: functional; method in brief: as §1

With `COC(=O)[C@H](Cc1ccccc1)NC(=O)[C@@H](NC(=O)[C@H](CC(C)C)N(C)C)[C@@H](Oc1ccc(C=O)cc1)c1ccccc1` (mixture of isomers) the Activity (Candida dubliniensis) was <50 µg, the Activity (Candida tropicalis) was <50 µg and the Activity (Cryptococcus neoformans) was <50 µg. The Activity (Candida albicans) was <50 µg, the Activity (Saccharomyces cerevisiae) was <50 µg and the Activity (Staphylococcus aureus [1]) was <50 µg. The Activity (Kocuria rhizophila [2]) was <50 µg, the Activity (Staphylococcus aureus [3]) was <50 µg and the Activity (Kocuria rhizophila [4]) was <50 µg. For the same compound, the Activity [5] was <50 µg, the Activity (Klebsiella pneumoniae [6]) was <50 µg and the Activity (Escherichia coli [7]) was <50 µg. The Activity [8] was <50 µg, the Activity [9] was <50 µg and the Activity [10] was <50 µg. The Activity (Escherichia coli [11]) was <50 µg and the Activity (Klebsiella pneumoniae [12]) was <50 µg.
With `CC[C@H](C)[C@H](NC(=O)[C@@H](NC(=O)[C@H](CC(C)C)N(C)C)[C@@H](Oc1ccc(C=O)cc1)c1ccccc1)C(=O)OC` the Activity (Candida dubliniensis) was <50 µg, the Activity (Candida tropicalis) was <50 µg and the Activity (Cryptococcus neoformans) was <50 µg. For the same compound, the Activity (Candida albicans) was <50 µg, the Activity (Saccharomyces cerevisiae) was <50 µg and the Activity (Staphylococcus aureus [1]) was <50 µg. The Activity (Kocuria rhizophila [2]) was <50 µg, the Activity (Staphylococcus aureus [3]) was <50 µg and the Activity (Kocuria rhizophila [4]) was <50 µg. The Activity [5] was <50 µg, the Activity (Klebsiella pneumoniae [6]) was <50 µg and the Activity (Escherichia coli [7]) was <50 µg. For the same compound, the Activity [8] was <50 µg, the Activity [9] was <50 µg and the Activity [10] was <50 µg. For the same compound, the Activity (Escherichia coli [11]) was <50 µg and the Activity (Klebsiella pneumoniae [12]) was <50 µg.
With `COC(=O)[C@H](Cc1ccccc1)NC(=O)[C@H](NC(=O)[C@H](CC(C)C)N(C)C)[C@H](Oc1ccc(C=O)cc1)c1ccccc1` (mixture of isomers) the Activity (Candida dubliniensis) was <50 µg, the Activity (Candida tropicalis) was <50 µg and the Activity (Cryptococcus neoformans) was <50 µg. The Activity (Candida albicans) was <50 µg, the Activity (Saccharomyces cerevisiae) was <50 µg and the Activity (Staphylococcus aureus [1]) was <50 µg. The Activity (Kocuria rhizophila [2]) was <50 µg, the “growth inhibition (GI)” value (Staphylococcus aureus [3]) was “inactive” and the “growth inhibition (GI)” value (Kocuria rhizophila [4]) was “inactive”. For the same compound, the “growth inhibition (GI)” value [13] was “inactive”, the “growth inhibition (GI)” value (Klebsiella pneumoniae [6]) was “inactive” and the “growth inhibition (GI)” value (Escherichia coli [7]) was “inactive”. The “growth inhibition (GI)” value [8] was “inactive”, the Activity [9] was <50 µg and the Activity [10] was <50 µg. The Activity (Escherichia coli [11]) was <50 µg and the Activity (Klebsiella pneumoniae [12]) was <50 µg.
In the case of `CC[C@H](C)[C@H](NC(=O)[C@H](NC(=O)[C@H](CC(C)C)N(C)C)[C@H](Oc1ccc(C=O)cc1)c1ccccc1)C(=O)OC`, the Activity (Candida dubliniensis) is reported as <50 µg, the Activity (Candida tropicalis) is reported as <50 µg and the Activity (Cryptococcus neoformans) is reported as <50 µg. The Activity (Candida albicans) was <50 µg, the Activity (Saccharomyces cerevisiae) was <50 µg and the Activity (Staphylococcus aureus [1]) was <50 µg. The Activity (Kocuria rhizophila [2]) was <50 µg, the “growth inhibition (GI)” value (Staphylococcus aureus [3]) was “inactive” and the “growth inhibition (GI)” value (Kocuria rhizophila [4]) was “inactive”. The “growth inhibition (GI)” value [13] was “inactive”, the “growth inhibition (GI)” value (Klebsiella pneumoniae [6]) was “inactive” and the “growth inhibition (GI)” value (Escherichia coli [7]) was “inactive”. For the same compound, the “growth inhibition (GI)” value [8] was “inactive”, the Activity [9] was <50 µg and the Activity [10] was <50 µg. The Activity (Escherichia coli [11]) was <50 µg and the Activity (Klebsiella pneumoniae [12]) was <50 µg.
With `CC[C@H](C)[C@H](NC(=O)[C@H]([C@@H](Oc1ccc(C=O)cc1)c1ccccc1)N1CN(C)[C@@H](CC(C)C)C1=O)C(=O)OC` (mixture of isomers) the Activity (Candida dubliniensis) was <50 µg, the Activity (Candida tropicalis) was <50 µg and the Activity (Cryptococcus neoformans) was <50 µg. The Activity (Candida albicans) was <50 µg, the Activity (Saccharomyces cerevisiae) was <50 µg and the Activity (Staphylococcus aureus [1]) was <50 µg. The Activity (Kocuria rhizophila [2]) was <50 µg, the Activity [9] was <50 µg and the Activity [10] was <50 µg. For the same compound, the Activity (Escherichia coli [11]) was <50 µg and the Activity (Klebsiella pneumoniae [12]) was <50 µg.
In the case of `COC(=O)[C@H](Cc1ccccc1)NC(=O)[C@H](NC(=O)[C@H](CC(C)C)N(C)C)[C@@H](O)c1ccccc1`, the Activity (Candida dubliniensis) is reported as <50 µg, the Activity (Candida tropicalis) is reported as <50 µg and the Activity (Cryptococcus neoformans) is reported as <50 µg. The Activity (Candida albicans) was <50 µg, the Activity (Saccharomyces cerevisiae) was <50 µg and the Activity (Staphylococcus aureus [1]) was <50 µg. For the same compound, the Activity (Kocuria rhizophila [2]) was <50 µg, the Activity [9] was <50 µg and the Activity [10] was <50 µg. For the same compound, the Activity (Escherichia coli [11]) was <50 µg and the Activity (Klebsiella pneumoniae [12]) was <50 µg.
For `CC(C)C[C@@H]1NC(=O)[C@@H](NC(=O)[C@H](CC(C)C)N(C)C)[C@H](c2ccccc2)Oc2ccc(cc2)/C=C\NC1=O` (mixture of isomers), the Activity (Candida dubliniensis) was >50 µg, the Activity (Candida tropicalis) was >50 µg and the Activity (Cryptococcus neoformans) was >50 µg. The Activity (Candida albicans) was >50 µg, the Activity (Saccharomyces cerevisiae) was >50 µg and the Activity (Staphylococcus aureus [1]) was >50 µg. For the same compound, the Activity (Kocuria rhizophila [2]) was >50 µg, the Activity [9] was >50 µg and the Activity [10] was >50 µg. The Activity (Escherichia coli [11]) was >50 µg and the Activity (Klebsiella pneumoniae [12]) was >50 µg.
In the case of `CC[C@H](C)[C@H](NC(=O)[C@@H]([C@H](Oc1ccc(C=O)cc1)c1ccccc1)N1CN(C)[C@@H](CC(C)C)C1=O)C(=O)OC` (mixture of isomers), the Activity (Candida dubliniensis) is reported as <50 µg, the Activity (Candida tropicalis) is reported as <50 µg and the Activity (Cryptococcus neoformans) is reported as <50 µg. The Activity (Candida albicans) was <50 µg, the Activity (Saccharomyces cerevisiae) was <50 µg and the Activity (Staphylococcus aureus [1]) was <50 µg. For the same compound, the Activity (Kocuria rhizophila [2]) was <50 µg, the Activity [9] was <50 µg and the Activity [10] was <50 µg. The Activity (Escherichia coli [11]) was <50 µg and the Activity (Klebsiella pneumoniae [12]) was <50 µg.
With `CC[C@H](C)[C@H](NC(=O)[C@H](NC(=O)[C@H](CC(C)C)N(C)C)[C@@H](O)c1ccccc1)C(=O)OC` (mixture of isomers) the Activity (Candida dubliniensis) was <50 µg, the Activity (Candida tropicalis) was <50 µg and the Activity (Cryptococcus neoformans) was <50 µg. The Activity (Candida albicans) was <50 µg, the Activity (Saccharomyces cerevisiae) was <50 µg and the Activity (Staphylococcus aureus [1]) was <50 µg. The Activity (Kocuria rhizophila [2]) was <50 µg, the Activity [9] was <50 µg and the Activity [10] was <50 µg. For the same compound, the Activity (Escherichia coli [11]) was <50 µg and the Activity (Klebsiella pneumoniae [12]) was <50 µg.
For `COC(=O)[C@H](Cc1ccccc1)NC(=O)[C@@H]([C@H](Oc1ccc(C=O)cc1)c1ccccc1)N1CN(C)[C@@H](CC(C)C)C1=O` (mixture of isomers), the Activity (Candida dubliniensis) was <50 µg, the Activity (Candida tropicalis) was <50 µg and the Activity (Cryptococcus neoformans) was <50 µg. The Activity (Candida albicans) was <50 µg, the Activity (Saccharomyces cerevisiae) was <50 µg and the Activity (Staphylococcus aureus [1]) was <50 µg. The Activity (Kocuria rhizophila [2]) was <50 µg, the Activity [9] was <50 µg and the Activity [10] was <50 µg. For the same compound, the Activity (Escherichia coli [11]) was <50 µg and the Activity (Klebsiella pneumoniae [12]) was <50 µg.
In the case of `CC[C@H](C)[C@H](NC(=O)[C@H](NC(=O)[C@H](CC(C)C)NC(=O)OCc1ccccc1)[C@@H](O)c1ccccc1)C(=O)OC` (mixture of isomers), the Activity (Candida dubliniensis) is reported as <50 µg, the Activity (Candida tropicalis) is reported as <50 µg and the Activity (Cryptococcus neoformans) is reported as <50 µg. For the same compound, the Activity (Candida albicans) was <50 µg, the Activity (Saccharomyces cerevisiae) was <50 µg and the Activity (Staphylococcus aureus [1]) was <50 µg. For the same compound, the Activity (Kocuria rhizophila [2]) was <50 µg, the Activity [9] was <50 µg and the Activity [10] was <50 µg. The Activity (Escherichia coli [11]) was <50 µg and the Activity (Klebsiella pneumoniae [12]) was <50 µg.
